ChEMBL document CHEMBL4354863, “Discovery of Novel Allosteric Inhibitors of Deoxyhypusine Synthase” (J Med Chem, 2020)

Columns and labels:
[1] = target: T1, Deoxyhypusine synthase (Homo sapiens, UniProt P49366); assay: (§1) Inhibition of human N-terminal His6-tagged TEV protease site linked DHPS expressed in Escherichia coli BL21 (DE3) assessed as reduction in radiolabelled amino-butylidene incorporation in eIF5A using [3H]Spermidine trichloride as substrate after 90 to 120 mins in presence of eIF5A and 14 uM NAD+ by Topcount scintillation counting method
T1 sequence (P49366 whole entry): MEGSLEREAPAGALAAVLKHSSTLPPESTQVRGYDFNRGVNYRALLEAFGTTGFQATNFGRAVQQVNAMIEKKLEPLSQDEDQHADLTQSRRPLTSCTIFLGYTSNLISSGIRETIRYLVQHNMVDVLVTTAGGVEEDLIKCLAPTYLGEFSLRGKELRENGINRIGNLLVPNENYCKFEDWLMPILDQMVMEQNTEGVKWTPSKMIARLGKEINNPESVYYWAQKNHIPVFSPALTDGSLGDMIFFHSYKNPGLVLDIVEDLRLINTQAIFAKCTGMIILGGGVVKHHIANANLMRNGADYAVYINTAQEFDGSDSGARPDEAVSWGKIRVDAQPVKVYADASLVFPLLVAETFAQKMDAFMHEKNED
In short: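 Reaction run 120 min at room temperature, quenched with GC-7, and bound to streptavidin plates for 90–120 min. Plates washed and scintillation-counted. IC50 with 95% CI from nonlinear regression of percent inhibition.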

[2] = target: T1, Deoxyhypusine synthase; assay: as §1, with “Competitive inhibition” for “Inhibition”, “using 2 uM of” for “using”, “250” for “14”
In short: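 Human DHPS (His-tagged, tag removed with TEV, purified by Ni-affinity and size exclusion), 24 nM, with 1 µM eIF5A, 2 µM [³H]-spermidine (38.5 Ci/mmol) and 250 µM NAD⁺ (×18 Km). Reaction run 120 min at room temperature, stopped with GC-7, and captured on streptavidin plates for 90–120 min. Plates washed with PBS and counted by scintillation. IC50 from nonlinear regression of percent inhibition.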

[3] = target: T1, Deoxyhypusine synthase; assay: as §1, with “Competitive inhibition” for “Inhibition”, “using 100 uM of” for “using”
In short: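 Human DHPS expressed in E. coli, Ni-affinity purified, His-tag removed by TEV protease, then size-exclusion purified; 24 nM enzyme. Run with 1 µM eIF5A, 14 µM NAD+, 100 µM [3H]-spermidine (high-spermidine condition), 1 mM DTT, 50 mM Tris-HCl pH 8.0, 120 min at room temperature. Stopped with GC-7, captured on streptavidin plates, PBS-washed, scintillation counted. IC50 from nonlinear regression, 95% CI.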

| IC50 [1] | IC50 [2] | IC50 [3] | SMILES |
| --- | --- | --- | --- |
| > 100 µM | – | – | CC(C)(C)c1ccc(S(=O)(=O)Nc2cccc3[nH]ccc23)cc1 |
| 0.43 µM | – | – | N#Cc1ccc2cc(C(=O)Nc3cccc4[nH]ccc34)sc2c1 |
| > 100 µM | – | – | O=C(Nc1cccc2[nH]ccc12)c1ccc2ccccc2c1 |
| 99 µM | – | – | CC(C)(C)c1ccc(NC(=O)c2cccc3[nH]ccc23)cc1 |
| 0.14 µM | 0.5 µM | – | N=C(N)NCCCCCCCN |
| 22 µM | – | – | CC(C)(C)c1ccc(C(=O)Nc2cccc3[nH]ncc23)cc1 |
| > 100 µM | – | – | O=C(Nc1cccc2[nH]ccc12)c1cc2cc(Br)ccc2s1 |
| > 100 µM | – | – | CC(C)(C)c1ccc(C(=O)Nc2cccc3c2CCN3)cc1 |
| > 100 µM | – | – | CC(C)(C)c1ccc(C(=O)Nc2cccc3cn[nH]c23)cc1 |
| 0.092 µM | – | – | O=C(Nc1cccc2[nH]ccc12)c1cc2ccc(I)cc2s1 |
| > 100 µM | – | – | CC(C)(C)c1ccc(NC(=O)Nc2cccc3[nH]ccc23)cc1 |
| 0.12 µM | – | – | O=C(Nc1cccc2[nH]ccc12)c1cc2ccc(Cl)cc2s1 |
| 42 µM | – | – | CC(C)(C)c1ccc(C(=O)Nc2cccc3c2CC(=O)N3)cc1 |
| 2.3 µM | – | – | O=C(Nc1cccc2[nH]ccc12)c1cc2ccccc2s1 |
| 5.4 µM | – | – | CC(C)(C)c1ccc2cc(C(=O)Nc3cccc4[nH]ccc34)sc2c1 |
| > 100 µM | – | – | O=C(Nc1cccc2[nH]ccc12)c1cc2cccc(Br)c2s1 |
| > 100 µM | – | – | O=C(Nc1cccc2[nH]ccc12)c1cc2ccccc2o1 |
| 11 µM | – | – | NC(=O)c1ccc2cc(C(=O)Nc3cccc4[nH]ccc34)sc2c1 |
| 0.062 µM | 56 µM | 6.9 µM | O=C(Nc1cccc2[nH]ccc12)c1cc2ccc(Br)cc2s1 |
| > 100 µM | – | – | O=C(Nc1cccc2[nH]ccc12)c1ccccc1 |
| 0.84 µM | 38 µM | – | CC(C)(C)c1ccc(C(=O)Nc2cccc3[nH]ccc23)cc1 |
